Assay results from different studies.
Protocols differ between the studies behind these lines.
CSF1R: Macrophage colony-stimulating factor 1 receptor (CSF1R, Homo sapiens, UniProt P07333)
CSF1R autoinhibited: Macrophage colony-stimulating factor 1 receptor, autoinhibited (CSF1R, Homo sapiens, UniProt P07333)
CSF1R Y969C: Macrophage colony-stimulating factor 1 receptor (CSF1R, Homo sapiens, UniProt P07333, Y969C)

SMILES | target | test | conditions | endpoint | value
COc1cc2ncnc(Nc3ccc(F)c(Cl)c3)c2cc1OCCCN1CCOCC1 | CSF1R | cell-free assay | 0.5 µM | remaining signal | 110%
C=CC(=O)Nc1cc(Nc2nccc(Nc3cc(Cl)c(F)cc3C(C)(C)O)n2)c(OC)cc1N1CC[C@@H](N(C)C)C1 | CSF1R | enzyme activity, inhibitor | 1 µM | inhibition | 13%
CN(C)c1nccc(-c2cnc3ncccn23)n1 | CSF1R autoinhibited | binding | 1 µM | remaining binding | 65%
Nc1ncnc2occ(-c3ccc(NC(=O)Nc4cc(C(F)(F)F)ccc4F)cc3)c12 | CSF1R autoinhibited | cell-free assay | 20 µM | remaining signal | 0.95%
N[C@@H]1CCN(c2nccc(-c3cnn4ncccc34)n2)C1 | CSF1R autoinhibited | binding | 1 µM | remaining binding | 100%
CCN(CC)c1ccc(C2=NNC(=O)CC2C)cc1[N+](=O)[O-] (centres unmarked) | CSF1R | enzyme activity, inhibitor | 10 µM | remaining activity | 114%
Oc1cccc(-c2nc(N3CCOCC3)c3oc4ncccc4c3n2)c1 | CSF1R | cell-free assay | 0.5 µM | remaining signal | 108%
COc1cc2ncnc(Nc3ccc(Oc4ccccc4)c(C)c3C)c2cc1OC | CSF1R | enzyme activity, inhibitor | 1 µM | inhibition | 8%
c1cnn2ncc(-c3ccnc(N4CCC45COC5)n3)c2c1 | CSF1R | binding | 1 µM | remaining binding | 100%
CO[C@@H](C)c1c(Nc2ccc([C@@H](N(C)C(=O)C3CCS(=O)(=O)CC3)C(F)(F)F)cc2)cnc2cc(Cl)nn12 | CSF1R autoinhibited | cell-free assay, competition with immobilised ligand | 1 µM | remaining binding | 88%
CS(=O)(=O)Nc1cccc(-c2csc(NC(=O)CSc3nc4nccnc4c(=O)n3CCc3ccccc3)n2)c1 | CSF1R | enzyme activity, inhibitor | 10 µM | inhibition | 8%
Cc1ccc(NC(=O)c2ccc(C)c(C(F)(F)F)c2)cc1C#Cc1nn(C2CCC(O)CC2)c2ncnc(N)c12 (centres unmarked) | CSF1R | cell-free assay | 10 µM | remaining signal | 4%
O=S(=O)(c1cccc2cnccc12)N1CCCNCC1 | CSF1R | cell-free assay | 0.5 µM | remaining signal | 97.9%
CCCCN(CCCC)C(=O)CN1C[C@@H](c2cc(OC)c3c(c2)OCO3)[C@H](C(=O)O)[C@H]1CC(C)(C)CCC | CSF1R autoinhibited | cell-free assay, competition with immobilised ligand | 1 µM | remaining binding | 100%
COc1cc(Cl)c(C(=O)N[C@@H](CN[C@H]2CC[C@@H](N)CC2)Cc2ccc(C#N)cc2)cc1-c1ccc(CN[C@H](C)c2ccc(C)cc2)o1 | CSF1R | enzyme activity, inhibitor | 1 µM | remaining activity | 111%
COc1cccc(CNC(=O)c2nc3scc(COCc4ccc(C(=O)O)cc4)c3c(=O)[nH]2)c1 | CSF1R autoinhibited | cell-free assay, competition with immobilised ligand | 1 µM | remaining binding | 100%
Cc1cnc(NC2CCOCC2)nc1-n1cnc(C(=O)NC(CN)c2cc(F)cc(Cl)c2)c1 (centres unmarked) | CSF1R Y969C | enzyme activity, inhibitor, radiometric | 1 µM | remaining activity | 101%
Cc1c(NC(=O)c2cc(C(N)=O)nc3cc(F)ccc23)c(C(F)(F)F)nn1Cc1ccc(C#N)cc1 | CSF1R | cell-free assay, competition with immobilised ligand | 1 µM | remaining binding | 83%

SMILES | target | test | conditions | endpoint | value
CN(CCCC(F)(F)F)c1nccc(-c2cnn3ncccc23)n1 | CSF1R autoinhibited | binding | 1 µM | remaining binding | 100%
O=C(N1CCS(=O)(=O)CC1)N1C[C@H](c2ccc(OC(F)(F)F)cc2)C[C@H](c2nc(C3CC3)no2)C1 | CSF1R | cell-free assay, competition with immobilised ligand | 1 µM | remaining binding | 100%
c1ccc(-c2n[nH]c3c2oc2ccccc23)cc1 | CSF1R | cell-free assay | 0.5 µM | remaining signal | 78.1%
Cc1sc(C(=O)NC2COC2)cc1-n1cc(NC(=O)Nc2c(F)cccc2Cl)cn1 | CSF1R | enzyme activity, inhibitor | 10 µM | remaining activity | 103%
C[C@@H]1CCN(c2nccc(-c3cnn4ncccc34)n2)C1 | CSF1R autoinhibited | binding | 1 µM | remaining binding | 78%
COc1ccc2cc(OCC3(C(=O)O)CN(C(=O)c4ccc(F)cc4)C3)ccc2c1 | CSF1R | cell-free assay, competition with immobilised ligand | 1 µM | remaining binding | 100%
CC(C)(C)c1nc2c(s1)c1nc(N)ncc1c1ccc(NS(=O)(=O)c3c(F)cccc3F)c(F)c12 | CSF1R | enzyme activity, inhibitor, radiometric | 1 µM | remaining activity | 109%
CCS(=O)(=O)c1cc2cc(C[C@@](O)(CC(C)(C)c3ccc(F)cc3C(N)=O)C(F)(F)F)[nH]c2cn1 | CSF1R autoinhibited | cell-free assay, competition with immobilised ligand | 1 µM | remaining binding | 94%
COc1cc2nccc(Oc3ccc(NC(=O)c4c5n(n(-c6ccc(F)cc6)c4=O)CCCC5)cc3)c2cc1OC | CSF1R | enzyme activity, inhibitor | 0.1 µM | inhibition | 38%
CN(C)C1CCN(CC#Cc2nn(C3CCCC3)c3nc(NCc4ccccc4)ncc23)C1 (centres unmarked) | CSF1R | enzyme activity, inhibitor, FRET | 0.1 µM | inhibition | 44%
O=Nc1c(-c2c(O)[nH]c3ccccc23)[nH]c2ccccc12 | CSF1R | cell-free assay | 0.5 µM | remaining signal | 83.2%
CNC(=O)c1cc2c(Oc3ccc(NC(=O)C4(C(=O)Nc5ccc(F)cc5)CC4)cc3)ccnc2cc1OC | CSF1R | enzyme activity, inhibitor, radiometric | 1 µM | inhibition | 98%
Cc1ccc(C(=O)NCc2ccsc2)cc1C#Cc1cn(C(C)C)c2ncnc(N)c12 | CSF1R | enzyme activity, inhibitor | 1 µM | activity vs control | 8%
CCCOc1ccc(OC)c(F)c1C(=O)c1ccc(C(=O)N[C@@H]2CNC[C@H]2NC(=O)c2ccc3[nH]ncc3c2)cc1 | CSF1R Y969C | enzyme activity, inhibitor | 10 µM | remaining activity | 57%
CCN(CC)CCNC(=O)c1c(C)[nH]c(/C=C2\C(=O)Nc3ccc(F)cc32)c1C | CSF1R | cell-free assay | 10 µM | inhibition | 98%
CS(=O)(=O)N1CCCC(NC(=O)[C@H](CCC2CCCCC2)NC(=O)c2ccc(CNC(=O)c3cnc4ccccn34)cc2)C1 (some centres unmarked) | CSF1R autoinhibited | cell-free assay, competition with immobilised ligand | 0.1 µM | remaining binding | 100%
Cc1cc(NC(=O)c2cccc3cc(-c4cccc5[nH]nc(N)c45)ccc23)ccc1F | CSF1R | enzyme activity, inhibitor | 0.1 µM | activity vs control | 7%
